Measurements from ChEMBL document CHEMBL4732027, “Pyridazinone derivatives as potential anti-inflammatory agents: synthesis and biological evaluation as PDE4 inhibitors” (RSC Med Chem, 2021).
Calls of active or inactive are those of the source. The rule behind the calls is not given here.

Columns and labels:
[1] = molecular target: T1, 3',5'-cyclic-AMP phosphodiesterase 4B (Homo sapiens, UniProt Q07343); assay: Inhibition of recombinant human PDE-4B expressed in Escherichia coli at 20 uM using cAMP as substrate incubated for 60 mins by PDE4 assay kit method relative to control
T1 sequence (Q07343 whole entry): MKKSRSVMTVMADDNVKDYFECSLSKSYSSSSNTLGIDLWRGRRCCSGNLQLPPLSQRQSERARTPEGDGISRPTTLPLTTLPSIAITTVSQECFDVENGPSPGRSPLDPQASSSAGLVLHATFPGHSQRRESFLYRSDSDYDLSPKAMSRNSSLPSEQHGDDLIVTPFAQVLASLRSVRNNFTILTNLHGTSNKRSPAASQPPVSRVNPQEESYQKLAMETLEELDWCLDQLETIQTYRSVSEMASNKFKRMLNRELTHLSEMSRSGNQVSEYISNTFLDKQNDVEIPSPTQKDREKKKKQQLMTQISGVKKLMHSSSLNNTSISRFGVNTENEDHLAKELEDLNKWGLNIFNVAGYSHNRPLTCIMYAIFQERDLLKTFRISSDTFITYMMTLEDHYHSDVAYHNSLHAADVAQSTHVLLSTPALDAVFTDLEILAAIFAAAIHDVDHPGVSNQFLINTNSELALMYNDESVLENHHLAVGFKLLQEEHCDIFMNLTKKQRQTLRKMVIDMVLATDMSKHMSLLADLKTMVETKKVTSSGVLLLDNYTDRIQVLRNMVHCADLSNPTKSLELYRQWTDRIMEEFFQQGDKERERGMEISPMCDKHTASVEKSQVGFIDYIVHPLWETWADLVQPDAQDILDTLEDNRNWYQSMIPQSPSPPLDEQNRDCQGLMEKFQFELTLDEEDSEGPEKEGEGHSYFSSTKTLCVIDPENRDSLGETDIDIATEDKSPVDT
Method in brief: (§1)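 Human recombinant PDE4 expressed in E. coli, incubated with cAMP and 5'-nucleotidase in 10 mM Tris-HCl pH 7.4 at 30 °C for 60 min. Released phosphate detected colorimetrically after 30 min colour development. IC50 from five concentrations by nonlinear regression; mean of two or three independent runs, each in triplicate.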

[2] = molecular target: T1, 3',5'-cyclic-AMP phosphodiesterase 4B; assay: Inhibition of recombinant human PDE-4B expressed in Escherichia coli using cAMP as substrate incubated for 60 mins by PDE4 assay kit method; method in brief: as §1
[3] = Lipophilicity, logP of compound; assay type: physicochemical; settings: octanol/water
Method in brief: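 LogP calculated with software, not measured.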

Macrophage [4] = assay: Antiinflammatory activity against human PBMC derived primary macrophages assessed as reduction in LPS-induced cell morphology changes at 50 uM incubated for 24 hrs by scanning electron microscopic analysis; assay type: functional, cell-based
Method in brief: (§2)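 Human PBMCs isolated from EDTA blood (red cells lysed by hypotonic shock), grown on coverslips in RPMI 1640 + 10% heat-inactivated FBS with 25 ng/mL M-CSF for 24 h at 37 °C, 5% CO2. Non-adherent cells removed, then 24 h stimulation with LPS 10 ng/mL in 0.5% DMSO ± compound. Cells fixed in 2.5% glutaraldehyde, dehydrated in ethanol, dried with HMDS, gold-palladium coated, imaged by FE-SEM at 2 kV.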

Macrophage [5] = assay: Cytotoxicity against human PBMC derived primary macrophages assessed as reduction in cell viability at 5 to 50 uM incubated for 24 hrs by LDH assay; assay type: cell-based; settings: dose 5-50 µM
Method in brief: (§3)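 Cell death in human PBMC-derived macrophages (M-CSF 25 ng/mL, 24 h) after 24 h LPS (10 ng/mL, 0.5% DMSO) plus compound at 5–50 µM. LDH activity measured in supernatant with a commercial kit, absorbance at 492 nm corrected at 700 nm. Eight donors.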

Macrophage [6] = assay: Antiinflammatory activity against human PBMC derived primary macrophages assessed as reduction in LPS-induced IL-8 level at 20 uM incubated for 24 hrs by ELISA relative to control; assay type: functional
Method in brief: (§4)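 Macrophages from human blood PBMCs, differentiated 24 h with 25 ng/mL M-CSF, non-adherent cells removed. Stimulated 24 h with 10 ng/mL E. coli LPS in 0.5% DMSO, with compound at 5–50 µM. Supernatant cytokines measured by sandwich ELISA against a recombinant standard curve. Detection limits: IL-1β 3.9, IL-6 and TNF-α 7.8, IL-8 15.7 pg/mL. Cells from 8 donors; Kruskal–Wallis then Wilcoxon–Mann–Whitney tests.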

Macrophage [7] = assay: Antiinflammatory activity against human PBMC derived primary macrophages assessed as reduction in LPS-induced IL-8 level at 50 uM incubated for 24 hrs by ELISA relative to control; assay type: functional; method in brief: as §4
Macrophage [8] = assay: Antiinflammatory activity against human PBMC derived primary macrophages assessed as reduction in LPS-induced IL-1beta level at 20 uM incubated for 24 hrs by ELISA relative to control; assay type: functional; method in brief: as §4
Macrophage [9] = assay: Antiinflammatory activity against human PBMC derived primary macrophages assessed as reduction in LPS-induced IL-1beta level at 50 uM incubated for 24 hrs by ELISA relative to control; assay type: functional; method in brief: as §4
Macrophage [10] = assay: Antiinflammatory activity against human PBMC derived primary macrophages assessed as reduction in LPS-induced TNF-alpha level at 50 uM incubated for 24 hrs by ELISA relative to control; assay type: functional; method in brief: as §4
Macrophage [11] = assay: Antiinflammatory activity against human PBMC derived primary macrophages assessed as reduction in LPS-induced TNF-alpha level at 5 uM incubated for 24 hrs by ELISA relative to control; assay type: functional; method in brief: as §4
Macrophage [12] = assay: Antiinflammatory activity against human PBMC derived primary macrophages assessed as reduction in LPS-induced IL-6 level at 50 uM incubated for 24 hrs by ELISA relative to control; assay type: functional; method in brief: as §4
Macrophage [13] = assay: Antiinflammatory activity against human PBMC derived primary macrophages assessed as reduction in LPS-induced IL-6 level at 20 uM incubated for 24 hrs by ELISA relative to control; assay type: functional; method in brief: as §4
Macrophage [14] = assay: Antiinflammatory activity against human PBMC derived primary macrophages assessed as reduction in LPS-induced IL-6 level at 10 uM incubated for 24 hrs by ELISA relative to control; assay type: functional; method in brief: as §4
Macrophage [15] = assay: Antiinflammatory activity against human PBMC derived primary macrophages assessed as reduction in LPS-induced IL-6 level at 5 uM incubated for 24 hrs by ELISA relative to control; assay type: functional; method in brief: as §4
Mus musculus [16] = assay: Antiinflammatory activity in BALB/cJRj mouse air pouch model assessed as decrease in LPS-stimulated monocyte recruitment in air pouch at 200 uM, sc measured after 6 hrs by flow cytometry analysis relative to control; assay type: functional
Method in brief: (§5)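 Seven-week-old BALB/cJRj mice. Dorsal subcutaneous air pouch made under isoflurane with 3 mL filtered air on day 0, refilled day 3. On day 7, 2 mL LPS (10 ng/mL) in 0.5% DMSO with compound at 2, 20 or 200 µM injected into the pouch; controls got 0.5% DMSO in saline. After 6 h, exudate collected by lavage with 2 mL 5 mM PBS-EDTA. Cells counted and stained for Ly6G and F4/80, then analysed by flow cytometry. Eight to 17 animals per group.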

Mus musculus [17] = assay: Antiinflammatory activity in BALB/cJRj mouse air pouch model assessed as decrease in LPS-stimulated macrophage recruitment in air pouch at 2 to 20 uM, sc measured after 6 hrs by flow cytometry analysis; assay type: functional, organism-based; settings: dose 2-20 µM; method in brief: as §5
Mus musculus [18] = assay: Antiinflammatory activity in BALB/cJRj mouse air pouch model assessed as decrease in LPS-stimulated monocyte recruitment in air pouch at 2 to 20 uM, sc measured after 6 hrs by flow cytometry analysis; assay type: functional, organism-based; settings: dose 2-20 µM; method in brief: as §5
Mus musculus [19] = assay: Antiinflammatory activity in BALB/cJRj mouse air pouch model assessed as decrease in LPS-stimulated monocyte recruitment in air pouch at 2 uM, sc measured after 6 hrs by flow cytometry analysis; assay type: functional, organism-based; method in brief: as §5
Mus musculus [20] = assay: Antiinflammatory activity in BALB/cJRj mouse air pouch model assessed as decrease in LPS-stimulated monocyte recruitment in air pouch at 20 uM, sc measured after 6 hrs by flow cytometry analysis (reference value: 1.9); assay type: functional; method in brief: as §5
Macrophage [21] = assay: Antiinflammatory activity against LPS-treated human PBMC derived primary macrophages assessed as increase in flattened cell morphology at 10 uM incubated for 24 hrs by scanning electron microscopic analysis; assay type: functional, cell-based; method in brief: as §2
Macrophage [22] = assay: Antiinflammatory activity against human PBMC derived primary macrophages assessed as reduction in LPS-induced vesicle number at 10 uM incubated for 24 hrs by scanning electron microscopic analysis; assay type: functional, cell-based; method in brief: as §2
Macrophage [23] = assay: Antiinflammatory activity against LPS-treated human PBMC derived primary macrophages assessed as intricate cytoplasm at 10 uM incubated for 24 hrs by scanning electron microscopic analysis; assay type: functional, cell-based; method in brief: as §2
Macrophage [24] = assay: Antiinflammatory activity against LPS-induced human PBMC derived primary macrophages assessed as increase in cell size at 10 uM incubated for 24 hrs by scanning electron microscopic analysis; assay type: functional, cell-based; method in brief: as §2
Macrophage [25] = assay: Cytotoxicity against human PBMC derived primary macrophages assessed as reduction in cell viability at 10 uM incubated for 24 hrs by LDH assay; assay type: cell-based; method in brief: as §3
Macrophage [26] = assay: Antiinflammatory activity against human PBMC derived primary macrophages assessed as reduction in LPS-induced IL-8 level at 10 uM incubated for 24 hrs by ELISA relative to control; assay type: functional; method in brief: as §4
Mus musculus [27] = assay: Antiinflammatory activity in BALB/cJRj mouse air pouch model assessed as decrease in LPS-stimulated monocyte recruitment in air pouch at 200 uM, sc measured after 6 hrs by flow cytometry analysis (reference value: 1.9); assay type: functional; method in brief: as §5
Mus musculus [28] = assay: Antiinflammatory activity in BALB/cJRj mouse air pouch model assessed as decrease in LPS-stimulated macrophage recruitment in air pouch at 2 to 200 uM, sc measured after 6 hrs by flow cytometry analysis; assay type: functional, organism-based; settings: dose 2-200 µM; method in brief: as §5

SMILES	inhibition [1] [%]	other results
CC(C)Cn1c(=O)n(C)c(=O)c2nc[nH]c21	38	
Cc1cc(-c2c[nH]c3ccc([N+](=O)[O-])cc23)c(=O)[nH]n1	26.8	
Cc1cc(-c2c[nH]c3ccc(I)cc23)c(=O)[nH]n1	5.9	
CC1=NN(Cc2ccccc2)C(=O)C(c2c[nH]c3ccc(Br)cc23)C1 (stereo not given)	8.7	
Cc1cc(-c2c[nH]c3ccc(F)cc23)c(=O)[nH]n1	23.6	
COc1ccc2[nH]cc(-c3cc(C)nn(C)c3=O)c2c1	21.8	
Cc1cc(-c2c[nH]c3ccccc23)c(=O)n(C)n1	15.3	
CC1=NNC(=O)C(c2c[nH]c3ccc(F)cc23)C1 (stereo not given)	12.8	
CC1=NN(C)C(=O)C(c2c[nH]c3ccccc23)C1 (stereo not given)	8.7	
CC1=NNC(=O)C(c2c[nH]c3ccccc23)C1 (stereo not given)	32.3	
COc1ccc2[nH]cc(-c3cc(C)n[nH]c3=O)c2c1	63.9	IC50 [2]: 251 nM; logP [3]: 0.43; Activity (Macrophage [4]): Active; Activity (Macrophage [5]): Non-Toxic; inhibition at 20 µM (Macrophage [6]): 16%; inhibition at 50 µM (Macrophage [7]): 25%; inhibition at 20 µM (Macrophage [8]): 58%; inhibition at 50 µM (Macrophage [9]): 54%; inhibition at 50 µM (Macrophage [10]): 47%; inhibition at 5 µM (Macrophage [11]): 43%; inhibition at 50 µM (Macrophage [12]): 21%; inhibition at 20 µM (Macrophage [13]): 28%; inhibition at 10 µM (Macrophage [14]): 23%; inhibition at 5 µM (Macrophage [15]): 16%; inhibition in vivo at 200 µM (Mus musculus [16]): 69%; inhibition (Mus musculus [17]): Active; inhibition (Mus musculus [18]): Active
COc1ccc2[nH]cc(C3CC(C)=NNC3=O)c2c1 (stereo not given)	37.5	
Cc1cc(-c2c[nH]c3ccccc23)c(=O)[nH]n1	45.6	
Cc1cc(-c2c[nH]c3ccc(Br)cc23)c(=O)[nH]n1	16.8	
CC1=NNC(=O)C(c2c[nH]c3ccc([N+](=O)[O-])cc23)C1 (stereo not given)	19.5	
Cc1cc(-c2c[nH]c3ccc(F)cc23)c(=O)n(Cc2ccccc2)n1	17.6	
CC1=NN(Cc2ccccc2)C(=O)C(c2c[nH]c3ccc(I)cc23)C1 (stereo not given)	4.5	
Cc1cc(-c2c[nH]c3ccccc23)c(=O)n(Cc2ccccc2)n1	30.1	
CC1=NNC(=O)C(c2c[nH]c3ccc(I)cc23)C1 (stereo not given)	2.2	
Cc1cc(-c2c[nH]c3ccc(Br)cc23)c(=O)n(Cc2ccccc2)n1	14.2	
COc1ccc2[nH]cc(C3CC(C)=NN(C)C3=O)c2c1 (stereo not given)	13.4	
COc1ccc2[nH]cc(-c3cc(C)nn(Cc4ccccc4)c3=O)c2c1	49.1	
CC1=NN(Cc2ccccc2)C(=O)C(c2c[nH]c3ccc(F)cc23)C1 (stereo not given)	9.4	
CC1=NN(Cc2ccccc2)C(=O)C(c2c[nH]c3ccccc23)C1 (stereo not given)	17.7	
COc1ccc2[nH]cc(C3CC(C)=NN(Cc4ccccc4)C3=O)c2c1 (stereo not given)	28.9	
CC1=NNC(=O)C(c2c[nH]c3ccc(Br)cc23)C1 (stereo not given)	9.8	
Cc1cc(-c2c[nH]c3ccc(I)cc23)c(=O)n(Cc2ccccc2)n1	8.9	
O=C(Nc1c(Cl)cncc1Cl)c1ccc(OC(F)F)c(OCC2CC2)c1 [ROFLUMILAST]	74.6	inhibition (Mus musculus [19]): inactive; fold change (FC) (Mus musculus [20]): 3.5; Activity (Macrophage [21]): Active; Activity (Macrophage [22]): Active; Activity (Macrophage [23]): Active; Activity (Macrophage [24]): Active; Activity (Macrophage [25]): Non-Toxic; inhibition at 10 µM (Macrophage [26]): 10%; fold change (FC) (Mus musculus [27]): 2; inhibition (Mus musculus [28]): inactive
